The values below come from article PMC11825259 (Heliyon, 2024).

As a reminder, the Ki is the dissociation constant of the complex between target and ligand, obtained from inhibition or displacement. Read a high Ki as weaker binding.

This assay has as its target urease (Canavalia ensiformis, UniProt P07374). In words: In vitro kinetic assay. The format is biochemical, jack bean. An outline of the steps: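 Jack bean urease was run without and with several concentrations of the test compound, and the data were plotted as Lineweaver–Burk double-reciprocal plots. A secondary replot of Km against inhibitor concentration gave Ki. All data were in triplicate.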

urease, sequence (P07374 whole entry, looked up): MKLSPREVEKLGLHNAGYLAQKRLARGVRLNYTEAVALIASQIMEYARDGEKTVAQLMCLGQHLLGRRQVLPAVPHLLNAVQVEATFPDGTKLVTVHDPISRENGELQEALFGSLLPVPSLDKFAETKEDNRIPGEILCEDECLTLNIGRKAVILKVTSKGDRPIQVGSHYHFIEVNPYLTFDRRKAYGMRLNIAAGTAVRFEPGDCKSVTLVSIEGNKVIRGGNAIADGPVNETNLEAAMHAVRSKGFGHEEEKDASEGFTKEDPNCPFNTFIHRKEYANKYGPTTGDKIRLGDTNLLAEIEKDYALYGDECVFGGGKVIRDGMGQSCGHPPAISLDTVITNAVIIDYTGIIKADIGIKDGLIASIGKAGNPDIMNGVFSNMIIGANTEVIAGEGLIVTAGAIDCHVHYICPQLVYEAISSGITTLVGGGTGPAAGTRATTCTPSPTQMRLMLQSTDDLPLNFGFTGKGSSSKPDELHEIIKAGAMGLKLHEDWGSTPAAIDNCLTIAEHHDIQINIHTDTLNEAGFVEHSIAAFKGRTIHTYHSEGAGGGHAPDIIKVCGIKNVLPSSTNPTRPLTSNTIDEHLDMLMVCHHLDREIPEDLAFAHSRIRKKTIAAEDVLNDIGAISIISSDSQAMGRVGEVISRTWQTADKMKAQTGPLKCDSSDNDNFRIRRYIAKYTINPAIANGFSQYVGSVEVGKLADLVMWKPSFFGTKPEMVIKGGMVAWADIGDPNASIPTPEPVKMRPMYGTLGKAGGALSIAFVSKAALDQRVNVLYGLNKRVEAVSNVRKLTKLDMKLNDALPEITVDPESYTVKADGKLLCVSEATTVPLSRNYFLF

In turn, `Cc1cc(OCC(=O)N/N=C/c2ccc(OCc3cn(Cc4ccccc4)nn3)cc2)c2c(C)cc(=O)oc2c1` [13a, (E)-N'-(4-((1-Benzyl-1H-1,2,3-triazol-4-yl)methoxy)benzylidene)-2-((4,7-dimethyl-2-oxo-2H-chromen-5-yl)oxy)acetohydrazide] registered a Ki of 1990 nM. In addition, the “type of urease inhibition” value (Lineweaver-Burk plot) is on record as “uncompetitive inhibitor”.
